# Compound activity: PubChem, NMMLSC
# MEKK3 PB1 HTS: MEKK3-MEK5 PB1 interaction, increase or decrease. binding response (% of control), % at 10 µM. bead-based flow cytometry, Alexa488-MEK5 binding to MEKK3; actives lie on both sides; 0 = blocked by unlabeled MEK5, 100 = vehicle. 1.4% of 290,000 active. Q99759;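 active = binding response more than 3 SD above or below the average of its plate-row segment, actives on both sides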;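 also: Alexa488 bead fluorescence after subtracting the streptavidin-only scavenger bead signal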
# MEKK2wt PB1 HTS: raises or lowers MEK5 binding to wildtype human MEKK2 PB1 domain. Q9Y2U5. binding response (% of control), % at 10 µM. bead flow cytometry, Alexa488-MEK5 binding to MEKK2 WT; actives lie on both sides. 1.1% of 290,000 active; in the data active = binding response below about 67% or above about 130%
# MEKK2 mut-MEK5: signal of MEK5 binding to mutant human MEKK2 PB1 domain. AID 1530. 0.35% of 290,000 active. percent response, % at 10 µM. bead flow cytometry, Alexa488-MEK5 binding to MEKK2 mutant; in the data active = percent response above about 24%, passing the limit was not always enough
# Arrestin-AP2 inh: human beta-arrestin and AP2 interaction inhibition | inhibition, % at 10 µM | 0.31% of 340,000 active | FITC-arrestin peptide / GST-AP2 beads, flow cytometry; AP2 beta2 appendage carries R879A mutation;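 active = inhibition above a set limit, near 3 SD of compounds lacking own fluorescence, cut at about 54% in these data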;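 also: plate controls were DMSO wells for no effect and 5 µM unlabelled arrestin peptide for full effect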
#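 Measured by: flow cytometry, FL1 (488/535 nm); Material: AP2 appendage R879A on GSH beads; Evaluation: percent response; Timing: pre-incubation 12 min, peptide binding 1 h, room temperature; Also added: 50 nM FITC-arrestin peptide; Medium: PBS with 0.05% Tween 20 and 0.1% BSA.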
# Arr AP2 CP1: inhibitors of human beta-arrestin and AP2 interaction; 2% of 1,300 active; inhibition, % at 10 µM; GST-AP2 beads, FITC arrestin peptide binding, flow cytometry; GST-fused beta2-adaptin appendage, R879A mutant; shares compounds with Arrestin-AP2 inh;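 active = inhibition above a set limit, roughly 3 SD of non-fluorescent compound noise, cut at about 38% in these data; inactive = inhibition at or below that limit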;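 also: loss of bead fluorescence from 50 nM FITC arrestin peptide bound to appendage; 0% = negative control wells and 100% = excess unlabelled arrestin peptide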
# Target sequence (P63010 whole entry, looked up, the tested form may be a part, one chain of several): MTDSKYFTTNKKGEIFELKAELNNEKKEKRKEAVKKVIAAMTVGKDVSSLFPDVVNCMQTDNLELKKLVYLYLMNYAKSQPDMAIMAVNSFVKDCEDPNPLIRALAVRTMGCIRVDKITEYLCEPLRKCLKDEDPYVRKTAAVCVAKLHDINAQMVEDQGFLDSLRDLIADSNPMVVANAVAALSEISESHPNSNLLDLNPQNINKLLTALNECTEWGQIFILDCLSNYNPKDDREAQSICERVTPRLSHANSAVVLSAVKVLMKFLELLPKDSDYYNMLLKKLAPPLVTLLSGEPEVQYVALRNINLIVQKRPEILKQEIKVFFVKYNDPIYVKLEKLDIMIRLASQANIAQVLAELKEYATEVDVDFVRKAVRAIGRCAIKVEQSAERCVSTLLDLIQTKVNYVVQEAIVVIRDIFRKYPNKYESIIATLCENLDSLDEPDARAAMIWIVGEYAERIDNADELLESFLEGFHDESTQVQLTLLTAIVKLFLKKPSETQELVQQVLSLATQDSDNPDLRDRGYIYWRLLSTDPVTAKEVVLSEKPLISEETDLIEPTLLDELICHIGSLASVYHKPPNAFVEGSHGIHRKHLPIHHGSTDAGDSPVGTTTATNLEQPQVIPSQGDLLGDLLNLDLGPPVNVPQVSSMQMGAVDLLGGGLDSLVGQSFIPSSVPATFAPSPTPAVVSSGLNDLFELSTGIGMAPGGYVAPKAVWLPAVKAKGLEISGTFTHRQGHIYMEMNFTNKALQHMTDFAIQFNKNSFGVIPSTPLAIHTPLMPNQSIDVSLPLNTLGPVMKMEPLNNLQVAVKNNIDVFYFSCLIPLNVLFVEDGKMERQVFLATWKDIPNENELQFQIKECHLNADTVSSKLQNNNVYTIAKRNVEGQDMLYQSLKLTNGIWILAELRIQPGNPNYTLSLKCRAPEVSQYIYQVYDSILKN
# GST GSH counter: disrupts GST binding to glutathione beads, arrestin-AP2 artifact | inhibition, % at 10 µM | 2% of 1,300 active | GST-fluorescein binding to GSH beads, fluorescence, counter-screen | shares compounds with Arrestin-AP2 inh;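 active = inhibition above 50%, about 3 SD of the inhibition seen with non-fluorescent compounds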;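 also: fluorescein maleimide labelled GST captured on 4 micron glutathione beads; higher means more loss of bead fluorescence from quenching or blocked binding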
# An asterisk follows results filed as active; x = no result shown. An excerpt weighted towards active compounds, which were near 2.3% of everything screened.
SMILES,MEKK3 PB1 HTS,MEKK2wt PB1 HTS,MEKK2 mut-MEK5,Arrestin-AP2 inh,Arr AP2 CP1,GST GSH counter
COc1ccc(CNC(=O)[C@H](C)NC(=O)C2CC(=O)N(c3ccc4c(c3)OCO4)C2)cc1 (some centres not stated),100,102,4,55*,1,1
COC(=O)c1ccccc1NC(=O)CNCCc1ccc(OC)c(OC)c1,104,104,9,-2,x,x
CCCCNC(=O)CNC(=O)c1nn(-c2ccc(OC)c(Cl)c2)c(=O)c2ccccc12,103,106,0,35,x,x
COC(=O)c1cc(NS(=O)(=O)c2ccc(NC(C)=O)cc2)ccc1Cl,86,90,-4,0,x,x
O=C(Cc1ccc([N+](=O)[O-])cc1)N/N=C/c1ccc([N+](=O)[O-])o1,106,105,6,27,x,x
CCC(=O)/C=C1/Sc2ccc(OC)cc2N1CCO,107,106,-10,-31,x,x
O=C1C=CC(=O)c2c(O)c(N3CCN(CCO)CC3)c(Cl)c(O)c21,x,x,x,80*,44*,8
CCOC(=O)C1(Cc2cccc(Cl)c2)CCCN(C(=O)c2cn[nH]c2)C1 (configuration not stated),99,100,-4,67*,4,-8
O=C(NCC1COc2ccccc2O1)c1ccc(NC(=O)C(c2ccccc2)c2ccccc2)cc1 (configuration not stated),101,117,0,99*,35,5
COc1ccc(NC(=S)N(CCCN2CCCC(C)C2)Cc2cccs2)cc1 (configuration not stated),102,105,1,54*,5,-7
O=C(Cn1ccc(C(F)(F)F)n1)N/N=C/c1ccc2c(c1)OCO2,100,108,9,x,x,x
CCC(C(=O)NCc1ccco1)N(C(=O)CNS(=O)(=O)c1ccccc1)c1ccccc1C (configuration not stated),107,104,1,17,x,x
CCOc1ccc(C(=O)Nc2ccccc2C#N)cc1[N+](=O)[O-],98,92,-2,-19,x,x
CC(=O)c1cnc(Oc2cc(Cl)ccc2Cl)nc1C,98,91,-5,2,x,x
Cc1cc(SCC#N)nc2ccccc12,100,104,3,20,x,x
Cn1nc(C(=O)NC2CCCC2)c2ccccc2c1=O,x,x,x,69*,4,0
OCCOCCN1CCN(C2=Nc3ccccc3Sc3ccccc32)CC1,103,104,2,5,x,x
CCCS(=O)(=O)N1CCCC(C(=O)NCC2CCCO2)C1 (configuration not stated),92,94,-3,80*,3,-3
COc1cc(/C=C2\SC(=S)N(Nc3ccccc3)C2=O)cc(OC)c1OC,99,76,-16,9,x,x
O=C1NC(=O)C2(CCCC2c2ccccc2)N1 (configuration not stated),x,x,x,-4,x,x
CCOc1ccc(C2C(C(=O)c3cccs3)=C(O)C(=O)N2CCN2CCOCC2)cc1 (configuration not stated),106,108,5,-2,x,x
C[C@@H](NCCCn1cnc2c(OCc3ccccc3)ncnc21)c1cccc2ccccc12,x,x,x,62*,1,-4
CCOc1ccc(C(C(=O)NC2CCCCC2)N(C(=O)c2ccco2)c2ccc(-n3cnnn3)c(C)c2)cc1 (configuration not stated),111,102,-5,100*,-19,-4
CC(=O)N(C)c1ccc(NC(=O)c2ccc([N+](=O)[O-])cc2Cl)cc1,102,107,1,69*,3,-4
O=C(c1ccc(-c2ccccc2)cc1)C1CCCN(Cc2ccncc2)C1 (configuration not stated),100,111,3,-18,x,x
SMILES,MEKK3 PB1 HTS,MEKK2wt PB1 HTS,MEKK2 mut-MEK5,Arrestin-AP2 inh,Arr AP2 CP1,GST GSH counter
CN(C(=O)COC(=O)c1cccc(S(=O)(=O)N(C)c2ccccc2)c1)C1CCCCC1,x,x,x,5,x,x
CCOc1ncccc1C(=O)OCC(=O)c1c(N)n(C)c(=O)n(C)c1=O,96,91,-1,5,-8,0
CCc1ccc(C(=O)COC(=O)c2cc([N+](=O)[O-])ccc2NCCO)cc1,101,99,-2,57*,-2,-7
COc1ccccc1NS(=O)(=O)c1cccc(C(=O)NCC2(N3CCCCC3)CCCCC2)c1,x,x,x,-7,8,-9
CCCCCOC(=O)CCN1C(=O)/C(=C2\SC(=S)N(CCC(=O)OCCCCC)C2=O)SC1=S,62,62,-29,56*,1,-2
Cc1ccc2nc(-c3ccc(NC(=S)NC(=O)C(C)C)cc3)sc2c1,82,80,-7,-5,x,x
CC1CC(C)CN(C(=O)COC(=O)c2nccnc2N)C1 (configuration not stated),x,x,x,63*,14,1
Cc1ccc2cc(CN(CC3CCCO3)C(=O)NC3CCCCC3)c(=O)[nH]c2c1C (configuration not stated),99,96,-4,12,-2,-4
COc1ccc(N(C(=O)c2ccco2)C(C(=O)NC2CCCCC2)c2cccs2)cc1OC (configuration not stated),92,99,3,105*,2,-11
COc1cc2c(cc1NC(=O)/C=C/c1ccccc1)oc1ccccc12,102,110,2,-2,x,x
CCOC(=O)N1CCC(N(CCN(C)C)C(=S)Nc2cccc(SC)c2)CC1,101,101,-5,8,x,x
CCOC(=O)C1=C(COC(=O)Cc2ccc(Cl)cc2)NC(=O)NC1C (configuration not stated),x,x,x,4,9,1
O=C(c1ccnc(Cl)c1)N1CCCC(N2CCN(c3ccccc3F)CC2)C1 (configuration not stated),97,100,-5,63*,2,-3
O=C1c2ccc(-c3ccc4c(c3)C(=O)N(CCO)C4=O)cc2C(=O)N1CCO,112,107,10,5,x,x
CN1CCN(C(=O)c2ccc3c(Cl)c4c(nc3c2)CCCC4)CC1,99,105,0,64*,-6,-4
COc1cc2c(cc1NC(=O)C(C)Sc1ccc(NC(C)=O)cc1)oc1ccccc12 (configuration not stated),93,93,-4,0,2,-7
CN(C)CCNC(=O)c1nn(C)c2c1CCc1ccccc1-2,92,96,-3,-10,x,x
Cc1ccc(NC(=O)N2CCCCCC2)cc1C,104,107,3,63*,-14,-4
Cc1ccc2[nH]c(=O)c3cc(C(=O)N(C)c4ccc(C)c(C)c4)sc3c2c1,100,99,0,58*,12,-6
CCOc1ccccc1NC(=O)Nc1cnccn1,101,90,-11,103*,1,16
CCOC(=O)C1CCN(c2cc3c(cc2NC(=O)c2ccccc2Br)n(C)c(=O)n3C)CC1,94,91,-10,34,8,-2
O=C(c1ccco1)N1CCN(S(=O)(=O)c2ccc3c(c2)OCCO3)CC1,104,104,3,96*,2,2
Cc1cc(C)c(NC(=O)CC(=O)c2ccccc2)c(Cl)c1,97,99,-5,-12,11,-5
O=C(NCc1ccc(Cl)cc1)C1CCN(S(=O)(=O)c2cccc3nonc23)CC1,99,98,-4,109*,23,52*
COc1ccc(CN2CCN(C(=O)c3ccc(S(=O)(=O)NCc4ccco4)cc3)CC2)cc1F,x,x,x,-6,0,-10
Cc1nn(Cc2ccc(Cl)cc2Cl)c(Cl)c1/C=C/C(=O)OCC(=O)NCC(F)(F)F,103,103,2,81*,-4,-8
COCCNC(=O)Cn1cc(S(=O)(=O)N2CCN(c3ccccc3F)CC2)c2ccccc2c1=O,108,107,7,12,x,x
Cc1ccc(C(C)C)c(OCC(=O)NCC(c2cccs2)N2CCOCC2)c1 (configuration not stated),x,x,x,-5,x,x
